Assays:
Assay type in all cases: functional
Pseudomonas aeruginosa [1] = assay: Antimicrobial activity against extended spectrum beta-lactamases-producing Pseudomonas aeruginosa 10-18 after 18-24 hrs by two-fold serial dilution method
In short: (§1)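 Agar-medium twofold serial dilution against Gram-positive and Gram-negative strains; MIC taken as the lowest compound concentration giving complete inhibition of bacterial growth after incubation at 35 °C for 18-24 h.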

[2] = test system: Staphylococcus epidermidis; assay: Antimicrobial activity against extended spectrum beta-lactamases-producing methicillin-sensitive Staphylococcus epidermidis 10-13 after 18-24 hrs by two-fold serial dilution method; in short: as §1
Pseudomonas aeruginosa [3] = assay: Antimicrobial activity against extended spectrum beta-lactamases-producing Pseudomonas aeruginosa 10-9 after 18-24 hrs by two-fold serial dilution method; in short: as §1
[4] = test system: Staphylococcus epidermidis; assay: Antimicrobial activity against extended spectrum beta-lactamases-producing methicillin-resistant Staphylococcus epidermidis 10-13 after 18-24 hrs by two-fold serial dilution method
In short: (§2)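 Agar twofold serial dilution MIC against clinical isolates. MIC was taken as the lowest concentration giving complete inhibition of bacterial growth after incubation at 35 °C for 18-24 h.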

Pseudomonas aeruginosa [5] = assay: Antimicrobial activity against extended spectrum beta-lactamases-producing Pseudomonas aeruginosa 10-20 after 18-24 hrs by two-fold serial dilution method; in short: as §1
Enterococcus faecalis [6] = assay: Antimicrobial activity against Enterococcus faecalis 10-5 after 18-24 hrs by two-fold serial dilution method; in short: as §1
Staphylococcus aureus [7] = assay: Antimicrobial activity against extended spectrum beta-lactamases-producing methicillin-sensitive Staphylococcus aureus 10-14 after 18-24 hrs by two-fold serial dilution method; in short: as §1
Escherichia coli [8] = assay: Antimicrobial activity against extended spectrum beta-lactamases-producing Escherichia coli 10-2 after 18-24 hrs by two-fold serial dilution method; in short: as §1
Escherichia coli [9] = assay: Antimicrobial activity against Escherichia coli 10-1 after 18-24 hrs by two-fold serial dilution method; in short: as §1
Klebsiella pneumoniae [10] = assay: Antimicrobial activity against Klebsiella pneumoniae 10-3 after 18-24 hrs by two-fold serial dilution method; in short: as §1
Pseudomonas aeruginosa [11] = assay: Antimicrobial activity against extended spectrum beta-lactamases-producing Pseudomonas aeruginosa 10-15 after 18-24 hrs by two-fold serial dilution method; in short: as §1
Enterococcus faecalis [12] = assay: Antimicrobial activity against Enterococcus faecalis 10-6 after 18-24 hrs by two-fold serial dilution method; in short: as §1
Klebsiella pneumoniae [13] = assay: Antimicrobial activity against extended spectrum beta-lactamases-producing Klebsiella pneumoniae 10-3 after 18-24 hrs by two-fold serial dilution method; in short: as §1
Escherichia coli [14] = assay: Antimicrobial activity against Escherichia coli 10-3 after 18-24 hrs by two-fold serial dilution method; in short: as §1
Staphylococcus aureus [15] = assay: Antimicrobial activity against Staphylococcus aureus ATCC […] after 18-24 hrs by two-fold serial dilution method; in short: as §1
Staphylococcus aureus [16] = assay: Antimicrobial activity against extended spectrum beta-lactamases-producing methicillin-sensitive Staphylococcus aureus 10-13 after 18-24 hrs by two-fold serial dilution method; in short: as §1
Escherichia coli [17] = assay: Antimicrobial activity against Escherichia coli ATCC 25922 after 18-24 hrs by two-fold serial dilution method; in short: as §1
Escherichia coli [18] = assay: Antimicrobial activity against Escherichia coli 10-2 after 18-24 hrs by two-fold serial dilution method; in short: as §1
Klebsiella pneumoniae [19] = assay: Antimicrobial activity against Klebsiella pneumoniae 10-4 after 18-24 hrs by two-fold serial dilution method; in short: as §1
Streptococcus pneumoniae [20] = assay: Antimicrobial activity against extended spectrum beta-lactamases-producing Streptococcus pneumoniae 10-1 after 18-24 hrs by two-fold serial dilution method; in short: as §1
Enterococcus faecium [21] = assay: Antimicrobial activity against Enterococcus faecium 10-5 after 18-24 hrs by two-fold serial dilution method; in short: as §1
Klebsiella pneumoniae [22] = assay: Antimicrobial activity against extended spectrum beta-lactamases-producing Klebsiella pneumoniae 10-1 after 18-24 hrs by two-fold serial dilution method; in short: as §1
Klebsiella pneumoniae [23] = assay: Antimicrobial activity against Klebsiella pneumoniae 10-2 after 18-24 hrs by two-fold serial dilution method; in short: as §1
Staphylococcus aureus [24] = assay: Antimicrobial activity against extended spectrum beta-lactamases-producing methicillin-resistant Staphylococcus aureus 10-15 after 18-24 hrs by two-fold serial dilution method; in short: as §2
Staphylococcus aureus [25] = assay: Antimicrobial activity against extended spectrum beta-lactamases-producing methicillin-resistant Staphylococcus aureus 10-11 after 18-24 hrs by two-fold serial dilution method; in short: as §2
Escherichia coli [26] = assay: Antimicrobial activity against extended spectrum beta-lactamases-producing Escherichia coli 10-3 after 18-24 hrs by two-fold serial dilution method; in short: as §1
Pseudomonas aeruginosa [27] = assay: Antimicrobial activity against extended spectrum beta-lactamases-producing Pseudomonas aeruginosa 10-5 after 18-24 hrs by two-fold serial dilution method; in short: as §1
Pseudomonas aeruginosa [28] = assay: Antimicrobial activity against Pseudomonas aeruginosa 10-12 after 18-24 hrs by two-fold serial dilution method; in short: as §1
Enterococcus faecium [29] = assay: Antimicrobial activity against Enterococcus faecium 10-9 after 18-24 hrs by two-fold serial dilution method; in short: as §1
Escherichia coli [30] = assay: Antimicrobial activity against extended spectrum beta-lactamases-producing Escherichia coli 10-4 after 18-24 hrs by two-fold serial dilution method; in short: as §1
Enterococcus faecalis [31] = assay: Antimicrobial activity against Enterococcus faecalis 10-7 after 18-24 hrs by two-fold serial dilution method; in short: as §1
[32] = test system: Staphylococcus epidermidis; assay: Antimicrobial activity against extended spectrum beta-lactamases-producing methicillin-sensitive Staphylococcus epidermidis 10-11 after 18-24 hrs by two-fold serial dilution method; in short: as §1
[33] = test system: Staphylococcus epidermidis; assay: Antimicrobial activity against extended spectrum beta-lactamases-producing methicillin-resistant Staphylococcus epidermidis 10-10 after 18-24 hrs by two-fold serial dilution method; in short: as §2
Klebsiella pneumoniae [34] = assay: Antimicrobial activity against extended spectrum beta-lactamases-producing Klebsiella pneumoniae 10-2 after 18-24 hrs by two-fold serial dilution method; in short: as §1
[35] = test system: Staphylococcus epidermidis; assay: Antimicrobial activity against extended spectrum beta-lactamases-producing methicillin-sensitive Staphylococcus epidermidis 10-15 after 18-24 hrs by two-fold serial dilution method; in short: as §1
Streptococcus pneumoniae [36] = assay: Antimicrobial activity against extended spectrum beta-lactamases-producing Streptococcus pneumoniae 10-4 after 18-24 hrs by two-fold serial dilution method; in short: as §1

| SMILES | MIC (Pseudomonas aeruginosa [1]) | MIC [2] | MIC (Pseudomonas aeruginosa [3]) | MIC [4] | MIC (Pseudomonas aeruginosa [5]) | MIC (Enterococcus faecalis [6]) | MIC (Staphylococcus aureus [7]) | MIC (Escherichia coli [8]) | MIC (Escherichia coli [9]) | MIC (Klebsiella pneumoniae [10]) | MIC (Pseudomonas aeruginosa [11]) | MIC (Enterococcus faecalis [12]) | MIC (Klebsiella pneumoniae [13]) | MIC (Escherichia coli [14]) | MIC (Staphylococcus aureus [15]) | MIC (Staphylococcus aureus [16]) | MIC (Escherichia coli [17]) | MIC (Escherichia coli [18]) | MIC (Klebsiella pneumoniae [19]) | MIC (Streptococcus pneumoniae [20]) | further results |
| --- | --- | --- | --- | --- | --- | --- | --- | --- | --- | --- | --- | --- | --- | --- | --- | --- | --- | --- | --- | --- | --- |
| CS(=O)(=O)O.NCC1CN(c2nc3c(cc2F)c(=O)c(C(=O)O)cn3C2CC2)C/C1=N\OCc1ccc2c(c1)OCCO2 (racemic) | 4 µg/mL | 2 µg/mL | 2 µg/mL | 0.5 µg/mL | 2 µg/mL | 0.5 µg/mL | 0.06 µg/mL | > 128 µg/mL | 16 µg/mL | 32 µg/mL | 2 µg/mL | 4 µg/mL | 4 µg/mL | 4 µg/mL | 0.06 µg/mL | 0.06 µg/mL | 0.25 µg/mL | 4 µg/mL | 128 µg/mL | 0.5 µg/mL | MIC (Enterococcus faecium [21]): 8 µg/mL; MIC (Klebsiella pneumoniae [22]): > 128 µg/mL; MIC (Klebsiella pneumoniae [23]): 16 µg/mL; MIC (Staphylococcus aureus [24]): 0.5 µg/mL; MIC (Staphylococcus aureus [25]): 1 µg/mL; MIC (Escherichia coli [26]): > 128 µg/mL; MIC (Pseudomonas aeruginosa [27]): 2 µg/mL; MIC (Pseudomonas aeruginosa [28]): 2 µg/mL; MIC (Enterococcus faecium [29]): 8 µg/mL; MIC (Escherichia coli [30]): 2 µg/mL; MIC (Enterococcus faecalis [31]): 1 µg/mL; MIC [32]: 0.5 µg/mL; MIC [33]: 0.5 µg/mL; MIC (Klebsiella pneumoniae [34]): > 128 µg/mL; MIC [35]: 0.5 µg/mL; MIC (Streptococcus pneumoniae [36]): 2 µg/mL |
| CS(=O)(=O)O.NCC1CN(c2nc3c(cc2F)c(=O)c(C(=O)O)cn3C2CC2)C/C1=N\OCc1ccccc1 (racemic) | 1 µg/mL | 0.06 µg/mL | 2 µg/mL | 1 µg/mL | 2 µg/mL | 1 µg/mL | 0.03 µg/mL | 32 µg/mL | 16 µg/mL | 2 µg/mL | 4 µg/mL | 4 µg/mL | 32 µg/mL | 8 µg/mL | < 0.008 µg/mL | 0.015 µg/mL | 0.03 µg/mL | 4 µg/mL | 128 µg/mL | 0.25 µg/mL | MIC (Enterococcus faecium [21]): 4 µg/mL; MIC (Klebsiella pneumoniae [22]): 32 µg/mL; MIC (Klebsiella pneumoniae [23]): 32 µg/mL; MIC (Staphylococcus aureus [24]): 0.5 µg/mL; MIC (Staphylococcus aureus [25]): 4 µg/mL; MIC (Escherichia coli [26]): 32 µg/mL; MIC (Pseudomonas aeruginosa [27]): 8 µg/mL; MIC (Pseudomonas aeruginosa [28]): 4 µg/mL; MIC (Enterococcus faecium [29]): 8 µg/mL; MIC (Escherichia coli [30]): 4 µg/mL; MIC (Enterococcus faecalis [31]): 2 µg/mL; MIC [32]: 1 µg/mL; MIC [33]: 1 µg/mL; MIC (Klebsiella pneumoniae [34]): 64 µg/mL; MIC [35]: 8 µg/mL; MIC (Streptococcus pneumoniae [36]): 0.06 µg/mL |

Reference: ChEMBL document CHEMBL2062435, “Synthesis and in vitro antibacterial activity of gemifloxacin derivatives containing a substituted benzyloxime moiety” (2012)
